assay: Toxicity liver stage against HepG2, at 10uM; type: cell-based; set-up: test concentration 10 uM, cell line HepG2-A16-CD81EGFP; conditions: human, HepG2-A16-CD81EGFP cells; read-out: INHIBITION
Outline: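 Uninfected HepG2-A16-CD81EGFP cells, 3 × 10^3 per well, 1536-well, plated on prespotted compound at 10 μM final, parasite-free screening media added to match infected plates; puromycin 10 μM positive, DMSO 0.5% negative; run in parallel with 48 h PbLuc assay at 37 °C, 5% CO2; viability by CellTiter-Glo luminescence, normalized to controls.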

Compound | cytotoxicity at 10 µM
COc1ccc2c(ccn2CCC(=O)O)c1 | 15.4%
CCN1C(=O)CC(N(C)Cc2nc3ccccc3c(=O)[nH]2)C1=O (stereo unspecified) | 2.06%
CN1C[C@H]2CN(C(=O)c3ccc4c(c3)OCO4)CCN2C1=O | -0.434%
COc1ccccc1CN1CC[C@H](c2nnc(-c3cncn3C)o2)C1 | 8.33%
CCOC(=O)CNC(=O)NCc1cccn1Cc1ccc(F)cc1 | 11.6%
O=C(NCC1CC1)c1cc(Br)cnc1N1CCCCC1 | 3.1%
CC(C)C1Nc2ccccc2C(=O)N1CC(=O)Nc1nc2c(s1)CCC2 (stereo unspecified) | 2.31%
Cc1nnc(NC(=O)CCc2c(C)nn3cnnc3c2C)s1 | -1.7%
CCSc1ccccc1C(=O)NCCn1nc(-n2cncn2)ccc1=O | -5.65%
Cn1cccc1C(=O)N[C@@H]1CN(S(C)(=O)=O)[C@@H]2COC[C@@H]21 | 14.1%
Cc1ncsc1CN1CC[C@H]2OCC[C@@]2(C(=O)N2CCCO2)C1 | -0.0653%
CCC1=N[C@@]2(CC[C@@H]3CN(S(=O)(=O)CC)C[C@@H]32)C(=O)N1CC | 5.22%
COCC1CN(Cc2cccnc2OC)Cc2cnn(C)c21 (stereo unspecified) | 2.69%
COc1ccc(CNC(=O)c2cc3c(nc2O)CCC(C)C3)cc1 (stereo unspecified) | -6.1%
CC1CCN(c2nccn3c(=O)[nH]nc23)CC1 | 6.09%
Cn1c(C(F)(F)F)nn(CCNC(=O)CSCc2ccccc2)c1=O | -24%
CN1CCN(C(=O)Cn2nc(C(F)(F)F)c(Br)c2C2CC2)CC1 | -8.5%
CC1CCC2(CC1)NC(=O)c1cc(Br)ccc1-n1nnnc12 (stereo unspecified) | 10.1%
CCn1nc(C)c2c1cnn2CCNS(C)(=O)=O | 7.55%
Oc1ccc(Cl)cc1CNCc1ccccc1C(F)(F)F | 2.67%
O=C(NCCCn1cccn1)C1(c2ccccc2)CCOCC1 | 5.78%
Cc1nn(C)c2cnn(C(C)C(=O)NCc3cccnc3)c12 (stereo unspecified) | 9.77%
O=C(COCc1nc(-c2ccncc2)no1)N1CCCC1 | -10.7%

Compound | cytotoxicity at 10 µM
COCCC(=O)N1C[C@@H](O)[C@H](N2CCN(c3ccccc3)CC2)C1 | 0.046%
CN1CCN(CC2(O)CCN(C(=O)CCc3ccccc3F)C2)CC1 (stereo unspecified) | -2%
COc1ccc2c(c1)c(-c1nc(N(C)C)ncc1CN)cn2C | 7.43%
Cc1nnc(C2CCN(c3ccccc3)CC2)o1 | 8.84%
CN1CCC(c2cccc(C(=O)N(C)C)n2)CC1 | 4.53%
CCC(=O)N1CCC(Cc2cnc(Nc3cnccn3)cn2)CC1 | -2.19%
COc1cc2cc3c(nc2cc1OC)OCCN(Cc1ccco1)C3 | -0.116%
Cc1csc(Nc2cc(C3CCCCN3C)nc(C)n2)n1 (stereo unspecified) | 4.73%
COc1ccc2c(O)c(NC(=O)NCC3CC3)cnc2c1 | -0.799%
CN(C)C(=O)c1nc(-c2ccc(S(C)(=O)=O)cc2)c2cnccn12 | 7.27%
CN(C)C(=O)N1CCN(c2ccc(Cl)nn2)C(=O)C1 | 9.1%
COCCN(CCOC)C(=O)c1sc(C)nc1C | 2.16%
CCOc1ccccc1C(=O)Nc1cccc(C[S+](C)[O-])c1C (stereo unspecified) | -4.35%
CC(=O)Nc1ccc(SCC(O)COCc2ccccc2)cc1 (stereo unspecified) | 1.87%
Cc1nc2cc(=O)[nH]n2c(C)c1CC(=O)NC(C)C | 11.3%
Cc1nnc(NCCc2coc(-c3ccccc3)n2)c(C#N)c1C | -14.3%
CC(C)c1nc(S(=O)(=O)Nc2ccnn2C2CCCC2)c[nH]1 | -3.36%
CC(=O)N1CCCC(c2nc(-c3ccccc3)c[nH]2)C1 (stereo unspecified) | 6.48%
COc1cccc(CC(C)NC(=O)NCCc2cccnc2)c1 (stereo unspecified) | -11%
CCN1CC(COC(=O)c2cccc(Br)c2)CC1=O (stereo unspecified) | 4.91%
CNS(=O)(=O)CC(=O)NC(c1cc(C)sc1C)C(C)C (stereo unspecified) | 0.918%
Cn1cc(CC2CC(=O)N(Cc3ccc(OC(F)F)cc3)C2=O)cn1 (stereo unspecified) | 6.6%
CCOc1ccc(NCC(=O)NCC(=O)N2CCCC2)c(C(F)(F)F)c1 | -12.8%

Compound | cytotoxicity at 10 µM
OCc1cc2ccccc2nc1N1CCCC1 | -8.82%
O=C(NCc1cccnc1)NCC(O)c1ccccc1C(F)(F)F (stereo unspecified) | 1.5%
CCC(O)CN(CC(=O)Nc1cc(C)no1)c1ccccc1 (stereo unspecified) | -2.59%
CC(=O)Nc1ccc(C(=O)N2CCOc3nc(C)ccc32)cc1 | 2.81%
O=C(c1ccncc1F)N1CCCC1c1nc(-c2ccccc2)n[nH]1 (stereo unspecified) | 1.34%
Cc1nnc(SC2CCN(c3sccc3C#N)C2=O)s1 (stereo unspecified) | -7.22%
CC(O)CN1CCC(CN(C)CC(=O)NC(C)C)CC1 (stereo unspecified) | -2.32%
COc1ccc(CCCN(C)C(=O)c2cc(Cl)c[nH]2)cc1OC | -1.24%
O=C1CCCN1CC1CCCCN1C(=O)Nc1cccc(F)c1 (stereo unspecified) | -1.8%
CC(C)N(CC(N)=O)Cc1cccc(Br)c1 | -6.93%
CN1CCOC(C(=O)N2CCOC3(CCCC3)C2)C1 (stereo unspecified) | 7.28%
CCCC(NC(=O)c1cc(C)ccc1C)c1nnn[nH]1 (stereo unspecified) | -9.11%
CCC(CNC(=O)c1ccc(Br)o1)N1CCc2ccccc2C1 (stereo unspecified) | -20.5%
O=C(NCc1cccc(F)c1)N1CCc2ncnc(NC3CC3)c2CC1 | -105%
CS(=O)(=O)N1CCO[C@@H]2CN(C(=O)Cc3cccs3)CC[C@@H]2C1 | -108%
Cc1nc(N2CCOCC2)nc2c1CN(CC(=O)N(C)C)CC2 | -101%
CS(=O)(=O)N1CCC(N2CCCC2c2ccccn2)CC1 (stereo unspecified) | -7.65%
O=C(NCC1CCCO1)c1cc(COc2ccccc2F)[nH]n1 (stereo unspecified) | 10.8%
CCOC(=O)CCNC(=O)N1CCCC(CNC(=O)c2cccs2)C1 (stereo unspecified) | 0.712%
Cc1cc(NCc2nnc3n2CCCCC3)n2nc(C)c(C)c2n1 | 5.66%
Cc1nonc1N1CCN(Cc2nc(CC3CC3)no2)CC1 | 9.34%
CCn1cc(SCC(=O)N2CCCC(O)(CO)C2)c2ccccc21 (stereo unspecified) | 6.37%
CC(C)(O)CCc1ccc(C(=O)N2CCN(CCS(C)(=O)=O)CC2)cc1 | -0.686%

Compound | cytotoxicity at 10 µM
CSCC(=O)N1CCc2c(cnc(C)c2-c2noc(-c3cscn3)n2)C1 | 0.86%
CCCc1cc(NC2CCN(Cc3ccccn3)CC2)n2nccc2n1 | -3.91%
O=C1CCCN1CCC1CCN(C2CCC3(CCNCC3)CC2)CC1 | 10.9%
Cc1nn(C)c(C)c1C(C(=O)O)N1CCc2ccccc2C1 (stereo unspecified) | -0.492%
CC(C)=Cc1c(-c2ccccc2)ncn1CCN(C)S(C)(=O)=O | -0.334%
Cc1c[nH]c(CN(C)C(C(=O)O)c2c(F)cccc2Cl)n1 (stereo unspecified) | -41.7%
Cn1ccnc1CN1CCCC(CO)(CCc2ccccc2)C1 (stereo unspecified) | -3.36%
Cn1ncc2c(NCC(=O)N3CCNCC3)nc(C(C)(C)C)nc21 | -10.6%
Cc1cccc(N2CCC3(CCCN3Cc3cnn(C)c3C)CC2)n1 | -2.35%
CCOc1ncccc1C(=O)N1CCCC(c2nccn2CCOC)C1 (stereo unspecified) | -9.12%
CC(C)CN1CCCn2nc(CNC(=O)CCN)cc2C1 | -20.5%
O=C1OC2(CCNCC2)CN1CC(=O)N1CCCC1c1ccco1 (stereo unspecified) | -14.6%
Cc1nc(CN2CCC(N(C)Cc3nnc(C4CC4)n3C)C2)oc1C (stereo unspecified) | -16.1%
Cc1cnn(CC2CN(CC(=O)Nc3cc(C)on3)CCO2)c1 (stereo unspecified) | -7.3%
CCN1CCN(Cc2nc(CC(C)C)no2)CC1 | -23%
Cc1cc(C)c2c(c1)C(NCc1c(C)nn(C)c1N(C)C)CCO2 (stereo unspecified) | -4.07%
Cc1nc(CSCCC(=O)NCc2ccc(-n3cncn3)nc2)cs1 | -27.2%
Cc1cc(C2CCCN(CCCS(N)(=O)=O)C2)n[nH]1 (stereo unspecified) | -20.1%
CN(Cc1cccnc1)C(=O)NC1CCN(Cc2ccccn2)CC1 | -18.2%
Cc1ccc(NC2CCN(C(=O)c3cccnc3O)CC2)nn1 | -27.6%
CN1CCCN(C(=O)NCCNc2ncccn2)CC1 | -16.7%
c1coc(-c2nc(CN3CCCC(Cn4cncn4)C3)cs2)c1 (stereo unspecified) | -12%
Cc1nc(-c2ccccc2)n(CC(=O)NC(C)(C)C)n1 | -16%

Compound | cytotoxicity at 10 µM
Cc1ccc(N2CCCC(NCc3cccc4c3OCO4)C2)nn1 (stereo unspecified) | -16.4%
CCNc1cc2c(nn1)CCN(C(=O)Cc1noc3ccccc13)C2 | -7.42%
CCc1ccc(S(=O)(=O)Nc2cc(C(=O)O)c(F)cc2F)s1 | -7.44%
Cc1cc(C)cc(NC(=O)CN2CCCC(n3cncn3)C2)c1 (stereo unspecified) | -9.93%
Cc1nnc2n1CCN(Cc1csc(CC(=O)N(C)C)n1)C2 | -7.08%
Cc1cn2c(n1)CCC(NC(=O)c1cc(Br)cn1C)C2 (stereo unspecified) | 3.18%
CS(=O)(=O)NC1CCCN(C(=O)NCc2cc[nH]n2)C1 (stereo unspecified) | 4.14%
Cc1cccc(C(=O)N2C[C@@H]3OCCN(c4ncccn4)[C@@H]3C2)n1 | 0.523%
Cc1ccc(CN2CCn3cc(CNC(=O)c4cnn(C)c4)nc3C2)s1 | 1.13%
COCCN1CCn2cc(CNC(=O)c3cnn(C)c3)nc2C1 | -3.09%
c1cncc(OCc2nnn3c2CN(Cc2ccsc2)CCC3)c1 | -4.34%
COCCN1C[C@@H]2[C@@H](OC)CCN(Cc3cccs3)[C@@H]2C1 | 3.86%
O=C(Cc1ccsc1)N1C[C@@H]2CN(Cc3ccoc3)CCO[C@@H]2C1 | -1.73%
CCS(=O)(=O)NC[C@]12COC[C@H]1CN(Cc1cccnc1OC)C2 | 1.97%
COc1ccc(CN2Cc3nnn(C)c3C(COCCN(C)C)C2)cc1 (stereo unspecified) | 5.26%
Cc1noc(C)c1CN1C[C@@H]2CCCO[C@@H]2[C@H](Nc2ccccn2)C1 | 5.44%
COCCN1C(=O)C[C@H]2[C@H]1CCN2Cc1ccc(OC)cc1 | 1.47%
CC1N(c2cnn(C)c2)C(=O)COC12CCN(Cc1ccco1)CC2 (stereo unspecified) | 1.2%
C=c1ncsc1=C1NN=C(C2CCCN2C(=O)CCn2cccn2)O1 (stereo unspecified) | 2.29%

— ChEMBL document CHEMBL4513216, “Probing the Open Global Health Chemical Diversity Library for Multistage-Active Starting Points for Next-Generation Antimalarials” (ACS Infect Dis, 2020)
